# Experiments:
# [1] = molecular target: 3-phosphoinositide-dependent protein kinase 1 (Homo sapiens) (UniProt O15530); assay: Inhibition of PDK1 (unknown origin) at 1 uM relative to control
# [2] = molecular target: T1, Serine/threonine-protein kinase Nek2 (Homo sapiens) (UniProt P51955); assay: Inhibition of NEK2a (unknown origin) at 1 uM relative to control
# T1 sequence (whole entry): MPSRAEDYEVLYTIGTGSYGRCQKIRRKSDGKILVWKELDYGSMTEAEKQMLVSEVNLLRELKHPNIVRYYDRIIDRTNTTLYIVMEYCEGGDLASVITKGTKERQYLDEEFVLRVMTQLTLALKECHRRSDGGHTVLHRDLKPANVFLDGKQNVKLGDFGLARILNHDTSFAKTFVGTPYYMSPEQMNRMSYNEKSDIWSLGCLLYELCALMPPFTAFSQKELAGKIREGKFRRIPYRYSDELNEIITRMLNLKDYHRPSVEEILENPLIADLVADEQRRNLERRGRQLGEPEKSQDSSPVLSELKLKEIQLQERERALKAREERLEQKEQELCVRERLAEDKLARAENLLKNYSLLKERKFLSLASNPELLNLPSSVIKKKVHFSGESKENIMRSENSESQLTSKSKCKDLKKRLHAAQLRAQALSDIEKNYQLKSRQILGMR
# In short: (§1)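 Single-concentration screen of each compound against a 59-protein-kinase panel, run at 10 µM or 1 µM. Activity relative to control is shown as a heat map across the panel.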
# [3] = molecular target: Mitogen-activated protein kinase 8 (Homo sapiens) (UniProt P45983); assay: Inhibition of JNK1 (unknown origin) at 1 uM relative to control
# Chain of Mitogen-activated protein kinase 8 (Homo sapiens) (P45983 whole entry): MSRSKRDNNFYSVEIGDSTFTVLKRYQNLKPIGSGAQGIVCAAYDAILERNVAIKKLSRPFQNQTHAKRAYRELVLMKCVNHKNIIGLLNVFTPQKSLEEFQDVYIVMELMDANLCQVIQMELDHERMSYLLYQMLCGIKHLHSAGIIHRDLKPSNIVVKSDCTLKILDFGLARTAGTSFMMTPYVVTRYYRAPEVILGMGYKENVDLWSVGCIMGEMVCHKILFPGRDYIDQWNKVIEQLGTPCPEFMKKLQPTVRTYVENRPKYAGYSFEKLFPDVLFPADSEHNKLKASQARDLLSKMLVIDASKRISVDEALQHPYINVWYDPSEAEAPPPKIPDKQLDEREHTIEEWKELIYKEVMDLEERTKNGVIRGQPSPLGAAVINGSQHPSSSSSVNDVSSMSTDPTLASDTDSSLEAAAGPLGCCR
# In short: (§2)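 Single-point screen of each compound against a panel of 59 protein kinases, at 1 or 10 μM. The panel data are also summarised as a rescaled geometric mean selectivity score.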
# [4] = molecular target: Mitogen-activated protein kinase 9 (Homo sapiens) (UniProt P45984); assay: Inhibition of JNK2 (unknown origin) at 1 uM relative to control
# Chain of Mitogen-activated protein kinase 9 (Homo sapiens) (P45984 whole entry, looked up): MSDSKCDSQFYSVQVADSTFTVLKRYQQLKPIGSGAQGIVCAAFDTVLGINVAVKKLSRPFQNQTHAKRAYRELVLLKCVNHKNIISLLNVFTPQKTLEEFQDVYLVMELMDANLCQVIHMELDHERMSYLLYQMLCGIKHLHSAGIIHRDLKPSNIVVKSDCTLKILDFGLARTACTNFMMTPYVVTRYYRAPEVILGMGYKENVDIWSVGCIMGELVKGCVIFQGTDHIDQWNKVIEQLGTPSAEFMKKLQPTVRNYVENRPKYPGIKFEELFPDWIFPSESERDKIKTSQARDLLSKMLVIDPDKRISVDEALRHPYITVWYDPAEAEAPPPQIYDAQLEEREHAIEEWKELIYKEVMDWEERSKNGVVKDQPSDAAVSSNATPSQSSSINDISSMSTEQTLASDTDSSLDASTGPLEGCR
# In short: as §2
# [5] = molecular target: Tyrosine-protein kinase CSK (Homo sapiens) (UniProt P41240); assay: Inhibition of CSK (unknown origin) at 1 uM relative to control
# Chain of Tyrosine-protein kinase CSK (Homo sapiens) (P41240 2-450 limits assumed): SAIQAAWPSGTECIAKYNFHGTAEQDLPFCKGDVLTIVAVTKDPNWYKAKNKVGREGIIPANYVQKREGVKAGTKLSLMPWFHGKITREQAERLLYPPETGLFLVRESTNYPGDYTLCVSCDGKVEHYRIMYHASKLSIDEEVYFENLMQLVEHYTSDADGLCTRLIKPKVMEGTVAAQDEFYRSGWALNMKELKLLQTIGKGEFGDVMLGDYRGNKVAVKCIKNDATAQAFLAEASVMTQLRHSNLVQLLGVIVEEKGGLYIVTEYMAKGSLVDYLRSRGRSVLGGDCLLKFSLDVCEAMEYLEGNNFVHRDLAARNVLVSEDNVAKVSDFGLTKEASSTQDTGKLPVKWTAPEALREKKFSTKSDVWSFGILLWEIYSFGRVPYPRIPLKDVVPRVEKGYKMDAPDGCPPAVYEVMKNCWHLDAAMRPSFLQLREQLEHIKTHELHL
# In short: as §2
# [6] = molecular target: T2, Serine/threonine-protein kinase D1 (Homo sapiens) (UniProt Q15139); assay: Inhibition of PKD1 (unknown origin) at 1 uM relative to control
# T2 sequence (whole entry): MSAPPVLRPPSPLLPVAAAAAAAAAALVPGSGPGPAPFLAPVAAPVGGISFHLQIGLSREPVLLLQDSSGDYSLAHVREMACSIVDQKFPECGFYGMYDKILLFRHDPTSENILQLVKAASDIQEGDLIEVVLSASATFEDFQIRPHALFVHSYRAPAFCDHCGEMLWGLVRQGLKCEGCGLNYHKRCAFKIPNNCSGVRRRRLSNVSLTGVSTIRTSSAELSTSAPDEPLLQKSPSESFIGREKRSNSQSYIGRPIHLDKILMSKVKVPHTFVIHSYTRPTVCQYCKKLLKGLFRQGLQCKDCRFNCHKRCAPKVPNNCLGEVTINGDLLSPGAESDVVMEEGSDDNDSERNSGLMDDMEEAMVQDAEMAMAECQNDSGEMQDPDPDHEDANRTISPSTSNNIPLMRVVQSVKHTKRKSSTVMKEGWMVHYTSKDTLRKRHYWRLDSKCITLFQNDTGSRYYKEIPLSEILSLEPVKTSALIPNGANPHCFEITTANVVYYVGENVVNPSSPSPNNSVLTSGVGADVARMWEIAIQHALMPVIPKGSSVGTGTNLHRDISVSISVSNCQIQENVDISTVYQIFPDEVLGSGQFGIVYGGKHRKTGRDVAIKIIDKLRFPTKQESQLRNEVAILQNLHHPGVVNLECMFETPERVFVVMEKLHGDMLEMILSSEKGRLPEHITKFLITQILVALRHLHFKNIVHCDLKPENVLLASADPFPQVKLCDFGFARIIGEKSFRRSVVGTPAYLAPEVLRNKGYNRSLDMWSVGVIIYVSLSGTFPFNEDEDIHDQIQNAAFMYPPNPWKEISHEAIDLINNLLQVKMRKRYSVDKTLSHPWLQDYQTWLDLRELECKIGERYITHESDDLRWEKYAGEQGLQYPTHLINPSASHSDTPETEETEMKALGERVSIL
# In short: as §1
# [7] = molecular target: Casein kinase I (Homo sapiens) (UniProt Q9HCP0+P78368+P48730+P49674+P48729); assay: Inhibition of CK1 (unknown origin) at 1 uM relative to control; format: protein assay
# In short: as §2
# [8] = molecular target: MAP/microtubule affinity-regulating kinase 3 (Homo sapiens) (UniProt P27448); assay: Inhibition of MARK3 (unknown origin) at 1 uM relative to control
# Chain of MAP/microtubule affinity-regulating kinase 3 (Homo sapiens) (P27448 whole entry, looked up): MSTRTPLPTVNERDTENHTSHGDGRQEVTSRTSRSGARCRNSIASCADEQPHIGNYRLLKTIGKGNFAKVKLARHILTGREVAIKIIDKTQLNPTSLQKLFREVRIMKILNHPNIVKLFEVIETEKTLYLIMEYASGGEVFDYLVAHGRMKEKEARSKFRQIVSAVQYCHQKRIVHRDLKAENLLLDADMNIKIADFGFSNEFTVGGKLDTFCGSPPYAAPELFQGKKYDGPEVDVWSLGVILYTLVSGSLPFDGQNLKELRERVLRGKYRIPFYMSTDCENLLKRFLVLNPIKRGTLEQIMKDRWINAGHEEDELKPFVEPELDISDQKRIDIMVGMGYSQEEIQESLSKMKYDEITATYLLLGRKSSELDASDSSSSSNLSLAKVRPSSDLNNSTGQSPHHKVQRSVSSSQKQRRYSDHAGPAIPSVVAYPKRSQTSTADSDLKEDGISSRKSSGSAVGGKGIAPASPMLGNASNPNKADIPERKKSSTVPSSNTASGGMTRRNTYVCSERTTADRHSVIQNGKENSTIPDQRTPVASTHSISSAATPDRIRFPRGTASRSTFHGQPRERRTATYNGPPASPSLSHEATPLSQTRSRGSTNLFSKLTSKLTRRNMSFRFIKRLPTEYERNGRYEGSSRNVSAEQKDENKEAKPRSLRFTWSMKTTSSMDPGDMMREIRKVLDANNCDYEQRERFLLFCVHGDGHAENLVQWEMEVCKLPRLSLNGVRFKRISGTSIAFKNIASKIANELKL
# In short: as §1
# [9] = molecular target: Tyrosine-protein kinase BTK (Homo sapiens) (UniProt Q06187); assay: Inhibition of BTK (unknown origin) at 1 uM relative to control
# Chain of Tyrosine-protein kinase BTK (Homo sapiens) (Q06187 whole entry): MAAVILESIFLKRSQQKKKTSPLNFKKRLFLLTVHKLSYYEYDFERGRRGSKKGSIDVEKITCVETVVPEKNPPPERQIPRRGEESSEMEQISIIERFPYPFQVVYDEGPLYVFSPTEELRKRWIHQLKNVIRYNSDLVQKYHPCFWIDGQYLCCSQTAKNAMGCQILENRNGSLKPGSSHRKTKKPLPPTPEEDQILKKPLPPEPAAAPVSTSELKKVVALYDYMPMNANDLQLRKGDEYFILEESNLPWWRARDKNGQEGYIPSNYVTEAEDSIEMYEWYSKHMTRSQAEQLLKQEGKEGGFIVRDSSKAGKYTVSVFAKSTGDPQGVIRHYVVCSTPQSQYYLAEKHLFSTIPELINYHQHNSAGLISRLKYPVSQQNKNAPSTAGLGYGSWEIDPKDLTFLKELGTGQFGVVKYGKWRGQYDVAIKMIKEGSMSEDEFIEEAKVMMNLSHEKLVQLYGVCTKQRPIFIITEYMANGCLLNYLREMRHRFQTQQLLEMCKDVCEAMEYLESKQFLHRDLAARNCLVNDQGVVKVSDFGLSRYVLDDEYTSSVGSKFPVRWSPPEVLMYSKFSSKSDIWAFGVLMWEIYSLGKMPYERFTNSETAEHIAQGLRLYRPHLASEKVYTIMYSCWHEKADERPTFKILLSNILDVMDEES
# In short: as §2
# [10] = molecular target: T3, Eukaryotic elongation factor 2 kinase (Homo sapiens) (UniProt O00418); assay: Inhibition of EF2K (unknown origin) at 1 uM relative to control
# T3 sequence (whole entry): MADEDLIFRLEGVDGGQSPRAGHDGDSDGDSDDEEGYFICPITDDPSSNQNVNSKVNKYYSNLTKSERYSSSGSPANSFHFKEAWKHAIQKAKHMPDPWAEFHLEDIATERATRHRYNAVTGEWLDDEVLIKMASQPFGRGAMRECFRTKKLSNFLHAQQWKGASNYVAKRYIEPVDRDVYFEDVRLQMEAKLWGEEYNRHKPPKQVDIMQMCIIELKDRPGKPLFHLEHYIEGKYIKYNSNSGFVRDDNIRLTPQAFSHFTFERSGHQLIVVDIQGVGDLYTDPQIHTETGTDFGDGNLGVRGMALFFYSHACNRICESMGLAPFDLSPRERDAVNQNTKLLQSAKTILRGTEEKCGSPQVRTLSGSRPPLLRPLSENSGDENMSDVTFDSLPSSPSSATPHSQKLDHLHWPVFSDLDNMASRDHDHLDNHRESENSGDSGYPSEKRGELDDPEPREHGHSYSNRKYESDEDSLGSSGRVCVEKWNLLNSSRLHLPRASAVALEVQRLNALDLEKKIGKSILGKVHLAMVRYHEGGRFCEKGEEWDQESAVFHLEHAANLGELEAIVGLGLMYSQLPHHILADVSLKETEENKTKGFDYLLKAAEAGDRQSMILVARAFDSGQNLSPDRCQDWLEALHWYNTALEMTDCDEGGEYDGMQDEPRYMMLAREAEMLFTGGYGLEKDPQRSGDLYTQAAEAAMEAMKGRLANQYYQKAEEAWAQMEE
# In short: as §2
# [11] = molecular target: Ribosomal protein S6 kinase alpha-1 (Homo sapiens) (UniProt Q15418); assay: Inhibition of RSK1 (unknown origin) at 1 uM relative to control
# Chain of Ribosomal protein S6 kinase alpha-1 (Homo sapiens) (Q15418 whole entry): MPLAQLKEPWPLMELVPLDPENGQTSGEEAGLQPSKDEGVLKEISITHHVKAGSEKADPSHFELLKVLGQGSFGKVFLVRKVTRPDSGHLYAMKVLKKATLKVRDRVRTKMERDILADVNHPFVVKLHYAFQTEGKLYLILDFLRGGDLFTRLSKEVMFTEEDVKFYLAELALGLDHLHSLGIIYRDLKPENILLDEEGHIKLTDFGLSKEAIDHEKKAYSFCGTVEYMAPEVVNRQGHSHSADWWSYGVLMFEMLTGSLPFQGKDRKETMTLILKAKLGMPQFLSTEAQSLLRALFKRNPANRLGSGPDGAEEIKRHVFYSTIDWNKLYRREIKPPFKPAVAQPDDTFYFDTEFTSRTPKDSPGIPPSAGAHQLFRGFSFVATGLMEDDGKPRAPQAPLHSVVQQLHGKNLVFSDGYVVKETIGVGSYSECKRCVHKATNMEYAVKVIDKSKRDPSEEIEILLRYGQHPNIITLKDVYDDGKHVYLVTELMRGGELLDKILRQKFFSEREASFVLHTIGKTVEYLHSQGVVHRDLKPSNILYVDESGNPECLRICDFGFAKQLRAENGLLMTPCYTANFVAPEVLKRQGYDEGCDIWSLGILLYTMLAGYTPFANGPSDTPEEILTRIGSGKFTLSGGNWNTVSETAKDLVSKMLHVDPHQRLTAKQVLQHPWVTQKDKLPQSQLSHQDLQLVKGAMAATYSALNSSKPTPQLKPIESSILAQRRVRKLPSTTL
# In short: as §1
# [12] = molecular target: RAC-alpha serine/threonine-protein kinase (Homo sapiens) (UniProt P31749); assay: Inhibition of PKBa (unknown origin) at 1 uM relative to control
# Chain of RAC-alpha serine/threonine-protein kinase (Homo sapiens) (P31749 whole entry): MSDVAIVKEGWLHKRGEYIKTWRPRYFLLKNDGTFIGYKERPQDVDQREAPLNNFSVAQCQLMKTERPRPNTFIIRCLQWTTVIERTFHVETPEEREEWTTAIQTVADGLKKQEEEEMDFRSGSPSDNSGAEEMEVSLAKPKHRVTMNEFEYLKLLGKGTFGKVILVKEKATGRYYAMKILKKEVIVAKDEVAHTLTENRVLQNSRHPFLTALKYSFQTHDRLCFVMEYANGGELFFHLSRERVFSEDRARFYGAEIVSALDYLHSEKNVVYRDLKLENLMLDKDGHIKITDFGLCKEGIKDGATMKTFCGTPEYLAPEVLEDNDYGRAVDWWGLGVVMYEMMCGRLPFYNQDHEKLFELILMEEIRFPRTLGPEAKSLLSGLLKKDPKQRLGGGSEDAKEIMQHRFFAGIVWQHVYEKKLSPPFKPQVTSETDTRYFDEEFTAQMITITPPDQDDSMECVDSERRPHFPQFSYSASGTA
# In short: as §1
# [13] = molecular target: Serine/threonine-protein kinase Nek6 (Homo sapiens) (UniProt Q9HC98); assay: Inhibition of NEK6 (unknown origin) at 1 uM relative to control
# Chain of Serine/threonine-protein kinase Nek6 (Homo sapiens) (Q9HC98 whole entry): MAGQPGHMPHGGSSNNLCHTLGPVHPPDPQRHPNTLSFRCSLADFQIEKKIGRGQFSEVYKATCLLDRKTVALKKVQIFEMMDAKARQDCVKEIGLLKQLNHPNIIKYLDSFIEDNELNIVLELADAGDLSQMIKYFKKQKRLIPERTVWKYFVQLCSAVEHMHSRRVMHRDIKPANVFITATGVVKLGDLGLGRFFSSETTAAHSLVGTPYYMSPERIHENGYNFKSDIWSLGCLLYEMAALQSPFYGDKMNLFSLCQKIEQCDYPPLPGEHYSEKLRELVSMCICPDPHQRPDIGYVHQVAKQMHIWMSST
# In short: as §1
# Chain of 3-phosphoinositide-dependent protein kinase 1 (Homo sapiens) (O15530 whole entry, looked up): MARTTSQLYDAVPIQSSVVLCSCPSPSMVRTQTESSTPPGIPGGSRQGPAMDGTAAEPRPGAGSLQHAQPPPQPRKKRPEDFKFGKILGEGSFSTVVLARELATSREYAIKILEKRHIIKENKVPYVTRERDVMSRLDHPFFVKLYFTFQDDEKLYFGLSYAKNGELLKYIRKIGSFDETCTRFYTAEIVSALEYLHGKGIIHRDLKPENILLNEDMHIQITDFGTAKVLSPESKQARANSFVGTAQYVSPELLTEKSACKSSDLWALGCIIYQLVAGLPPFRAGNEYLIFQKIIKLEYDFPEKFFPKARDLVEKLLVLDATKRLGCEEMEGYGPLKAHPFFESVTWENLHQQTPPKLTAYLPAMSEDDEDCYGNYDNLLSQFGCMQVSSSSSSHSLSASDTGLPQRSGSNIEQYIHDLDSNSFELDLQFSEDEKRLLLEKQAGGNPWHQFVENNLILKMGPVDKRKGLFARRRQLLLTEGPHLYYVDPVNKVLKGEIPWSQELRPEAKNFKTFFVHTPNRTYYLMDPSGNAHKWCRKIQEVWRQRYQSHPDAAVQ
compound,measurement,setting,value
c1cc(-c2n[nH]c3ccnc(OC4CCOCC4)c23)cc(N2CCOCC2)n1,inhibition,[1],0%
same,inhibition,[2],0%
same,inhibition,[3],47%
same,inhibition,[4],43%
same,inhibition,[5],0%
same,inhibition,[6],7%
same,inhibition,[7],0%
same,inhibition,[8],0%
same,inhibition,[9],51%
same,inhibition,[10],9%
same,inhibition,[11],3%
same,inhibition,[12],0%
same,inhibition,[13],0%
CC(C)n1cc(-c2n[nH]c3ccnc(OC4CCOCC4)c23)cn1,inhibition,[1],5%
same,inhibition,[2],8%
same,inhibition,[3],27%
same,inhibition,[4],29%
same,inhibition,[5],0%
same,inhibition,[6],41%
same,inhibition,[7],0%
same,inhibition,[8],18%
same,inhibition,[9],39%
same,inhibition,[10],0%
same,inhibition,[11],62%
same,inhibition,[12],0%
same,inhibition,[13],0%

# From ChEMBL document CHEMBL4330096, “Discovery of potent and selective 5-azaindazole inhibitors of leucine-rich repeat kinase 2 (LRRK2) - Part 1” (Bioorg Med Chem Lett, 2019)
